Laboratory results reported in ChEMBL document CHEMBL1147080, “Inhibition of hepatitis C virus replication by peroxidation of arachidonate and restoration by vitamin E” (Proc Natl Acad Sci U S A, 2007).
pIC50: −log10 of the molar value. Active and inactive are the calls of the source. No cut-off for these calls is given here.

Columns and labels:
Hepatitis C virus [1] = assay: Increase in hepatitis C virus replication in Huh7-K2040 cells in presence of delipidated fetal calf serum medium at 0.3 uM by RT-PCR relative to control; format: functional, organism-based; details: Hepacivirus hominis
In short: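 Replicon-bearing Huh7 cells (genotype 1b subgenomic HCV replicon), 4 × 10^5 cells per 60-mm dish on day 0. On day 2 they were switched to medium with 10% delipidated FCS plus 0.3 μM lipid-soluble vitamin/lipid. Harvested after 72 h. HCV RNA was measured by qRT-PCR, normalized to 36B4 by comparative CT, relative to FCS-cultured controls; mean ± SD of three independent experiments.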

Hepatitis C virus [2] = assay: Inhibition of hepatitis C virus replication in Huh7-K2040 cells in presence of fetal calf serum assessed viral RNA level at 0.1 mM by RT-PCR relative to control; format: functional
In short: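 Huh7-K2040 cells (subgenomic genotype 1b replicon) were seeded at 4 × 10^5 per 60-mm dish. From day 2 they were cultured in 10% FCS with 0.1 mM BSA-conjugated fatty acid for 72 h. HCV RNA was measured by real-time PCR with 36B4 as invariant control (comparative CT), relative to untreated FCS cells; mean ± SD, three independent experiments.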

Hepatitis C virus [3] = assay: Inhibition of hepatitis C virus replication in Huh7-K2040 cells in presence of delipidated fetal calf serum assessed viral RNA level at 0.1 mM by RT-PCR relative to control; format: functional
In short: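 Huh7-K2040 cells seeded at 4 × 10^5 per 60-mm dish. On day 2 switched to 10% FCS or delipidated FCS with 0.1 mM BSA-conjugated fatty acids for 72 h. HCV RNA measured by real-time RT-PCR in triplicate, normalized to 36B4 by comparative CT, relative to untreated FCS control. Mean ± SD, three independent experiments.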

Hepatitis C virus [4] = assay: Restoration of hepatitis C virus replication in Huh7-K2040 cells in presence of delipidated fetal calf serum medium in absence of arachidonate by RT-PCR relative to control; format: functional, organism-based; details: Hepacivirus hominis
In short: (§1)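 Huh7 cells carrying a genotype 1b subgenomic replicon were seeded on day 0. On day 2 they were moved to medium with 10% delipidated FCS, with or without 0.1 mM BSA-conjugated arachidonate, and given graded vitamin E. After 72 h HCV RNA was quantified by real-time PCR against 36B4 (comparative CT), relative to untreated controls kept in 10% FCS; three independent experiments.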

Hepatitis C virus [5] = assay: Increase of hepatitis C virus replication in Huh7-K2040 cells in delipidated fetal calf serum medium in presence of arachidonate by RT-PCR relative to control; format: functional, organism-based; details: Hepacivirus hominis; in short: as §1
Hepatitis C virus [6] = assay: Restoration of hepatitis C virus replication in Huh7-K2040 cells in delipidated fetal calf serum medium assessed as increase in […] 40 nM in absence of arachidonate by RT-PCR relative to control; format: functional, organism-based; details: Hepacivirus hominis; in short: as §1
Hepatitis C virus [7] = assay: Increase of hepatitis C virus replication in Huh7-K2040 cells in delipidated fetal calf serum medium assessed as increase in […] at 40 nM in presence of arachidonate by RT-PCR relative to control; format: functional, organism-based; details: Hepacivirus hominis; in short: as §1
Hepatitis C virus [8] = assay: Increase of hepatitis C virus replication in Huh7-K2040 cells in fetal calf serum medium in absence of arachidonate by RT-PCR relative to control; format: functional, organism-based; details: Hepacivirus hominis
Hepatitis C virus [9] = assay: Increase of hepatitis C virus replication in Huh7-K2040 cells in fetal calf serum medium in presence of arachidonate by RT-PCR relative to control; format: functional, organism-based; details: Hepacivirus hominis
In short: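 Replicon Huh7-K2040 cells were seeded at 4 × 10^5 per 60-mm dish. On day 2 they went into 10% FCS or 10% delipidated FCS with 0.1 mM BSA-conjugated arachidonate, ± 0.3 μM vitamin E. Cells were harvested 72 h later. HCV RNA was determined by qRT-PCR (36B4 reference, comparative CT), relative to FCS controls.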

Hepatitis C virus [10] = assay: Inhibition of hepatitis C virus replication in Huh7-K2040 cells in presence of fetal calf serum medium assessed as increase of malondialdehyde at 0.1 mM relative to control; format: functional, Hepacivirus hominis
In short: (§2)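 Huh7 or Huh7-K2040 cells seeded 7 × 10^5 per 60-mm dish. On day 1 switched to 10% FCS or 10% delipidated FCS, with or without 0.1 mM BSA-conjugated arachidonate and 0.3 μM vitamin E, for 16 h. MDA measured by TBARS kit at 532 nm in homogenates of cells pooled from two dishes, normalized to cellular protein. Mean ± SD, three independent experiments.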

Hepatitis C virus [11] = assay: Inhibition of hepatitis C virus replication in Huh7-K2040 cells in presence of delipidated fetal calf serum medium assessed as increase of malondialdehyde at 0.1 mM relative to control; format: functional, Hepacivirus hominis; in short: as §2
Hepatitis C virus [12] = assay: Reversal of inhibition of hepatitis C virus replication in Huh7-K2040 cells in presence of delipidated fetal calf serum medium assessed as malondialdehyde level at 0.1 mM in presence of vitamin E; format: functional, organism-based; details: Hepacivirus hominis; in short: as §2
Hepatitis C virus [13] = assay: Inhibition of hepatitis C virus replication in Huh7-K2040 cells in presence of fetal calf serum medium by RT-PCR; format: functional, organism-based, Hepacivirus hominis
In short: (§3)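 Huh7-K2040 replicon cells (4 × 10^5 per 60-mm dish) switched on day 2 to 10% FCS or 10% delipidated FCS with graded BSA-conjugated arachidonate for 72 h. HCV RNA measured by real-time RT-PCR against 36B4 by comparative CT, relative to cells without arachidonate in the same serum. IC50 read from dose–response. Mean ± SD, three independent experiments.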

Hepatitis C virus [14] = assay: Inhibition of hepatitis C virus replication in Huh7-K2040 cells in presence of delipidated fetal calf serum medium by RT-PCR; format: functional, organism-based, Hepacivirus hominis; in short: as §3
Hepatitis C virus [15] = assay: Inhibition of hepatitis C virus replication in Huh7-K2040 in presence of delipidated fetal calf serum medium assessed as increase of malondialdehyde at 0.1 mM after 12 to 24 hrs; format: functional, organism-based; details: Hepacivirus hominis
In short: (§4)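 Huh7-K2040 cells (7 × 10^5 per 60-mm dish) switched on day 1 to 10% delipidated FCS with 0.1 mM BSA-conjugated arachidonate and harvested over a time course up to 72 h. MDA measured by TBARS assay at 532 nm, normalized to protein, relative to cells at time 0. Data from a representative experiment.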

Hepatitis C virus [16] = assay: Inhibition of hepatitis C virus replication in Huh7-K2040 cells in presence of delipidated fetal calf serum medium assessed as increase of malondialdehyde at 0.1 mM after 48 hrs; format: functional, organism-based; details: Hepacivirus hominis; in short: as §4
Hepatitis C virus [17] = assay: Inhibition of hepatitis C virus replication in Huh7-K2040 cells in presence of delipidated fetal calf serum medium assessed as reduction in viral RNA level at 0.1 mM after 12 hrs relative to control; format: functional, Hepacivirus hominis; set-up: scale not given: the % may be the effect or the level left
In short: (§5)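 Time course in Huh7-K2040 cells (7 × 10^5 per 60-mm dish) given 10% delipidated FCS plus 0.1 mM BSA-conjugated arachidonate from day 1. HCV RNA measured by TaqMan real-time RT-PCR, normalized to 36B4 by comparative CT, relative to cells at time 0. Data from a representative experiment.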

Hepatitis C virus [18] = assay: Inhibition of hepatitis C virus replication in Huh7-K2040 cells in presence of delipidated fetal calf serum medium assessed as reduction in viral RNA level at 0.1 mM after 72 hrs relative to control; format: functional, Hepacivirus hominis; set-up: scale not given: the % may be the effect or the level left; in short: as §5
[19] = Cytotoxicity against human Huh7-K2040 cells in delipidated fetal calf serum medium; format: cell-based; details: huh-7
In short: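 Huh7-K2040 replicon cells (7 × 10^5 per 60-mm dish) moved on day 1 to medium with 10% delipidated FCS and 0.1 mM BSA-conjugated arachidonate, or to 10% FCS medium. Cells harvested at set times. Growth followed as total cellular protein by BCA, relative to protein at time 0. Data from a representative experiment.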

Hepatitis C virus [20] = assay: Inhibition of hepatitis C virus replication in Huh7-K2040 cells in presence of delipidated fetal calf serum medium assessed as decrease of malonaldehyde at 0.1 mM after 72 hrs relative to control; set-up: scale not given: the % may be the effect or the level left

CCCCCCCC/C=C\CCCCCCCC(=O)O
Activity (Hepatitis C virus [1]): inactive | Activity (Hepatitis C virus [2]; Hepacivirus hominis): inactive | Activity (Hepatitis C virus [3]; Hepacivirus hominis): inactive

VITAMIN E
Activity (Hepatitis C virus [1]): Active | Activity (Hepatitis C virus [4]): Active | Activity (Hepatitis C virus [5]): 190% | Activity (Hepatitis C virus [6]): Active | Activity (Hepatitis C virus [7]): Active | Activity (Hepatitis C virus [8]): inactive | Activity (Hepatitis C virus [9]): inactive

CCCCC/C=C\C/C=C\C/C=C\C/C=C\CCCC(=O)O [ARACHIDONIC ACID]
Activity (Hepatitis C virus [10]): 8 | Activity (Hepatitis C virus [11]): 48 | Activity (Hepatitis C virus [12]): Active | Activity (Hepatitis C virus [2]): 50% | Activity (Hepatitis C virus [3]): 95% | pIC50 (Hepatitis C virus [13]): 4.22 | pIC50 (Hepatitis C virus [14]): 5.00 | Activity (Hepatitis C virus [15]): Active | Activity (Hepatitis C virus [16]): inactive | Activity (Hepatitis C virus [17]): 40% | Activity (Hepatitis C virus [18]): >90% | Activity [19]: Non-toxic | Activity (Hepatitis C virus [20]): >90%

O=C1O[C@H]([C@@H](O)CO)C(O)=C1O
Activity (Hepatitis C virus [1]): inactive

COC1=C(OC)C(=O)C(C/C=C(\C)CC/C=C(\C)CC/C=C(\C)CCC=C(C)C)=C(C)C1=O
Activity (Hepatitis C virus [1]): Active

CC/C=C\C/C=C\C/C=C\CCCCCCCC(=O)O [LINOLENIC ACID]
Activity (Hepatitis C virus [2]): 50%

CCCCC/C=C\C/C=C\CCCCCCCC(=O)O [LINOLEIC ACID]
Activity (Hepatitis C virus [2]): 50%
